PubChem BioAssay
Active and inactive are the calls of the source.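 How the source made its calls, unless noted: active means fluorescence slope higher than the sample average by over 3 SD (cut at about -0.22 in these data, passing the limit was not always enough); inactive means the rest.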

What was measured:
[1] = inhibitors of TNFa-induced NFkB p65 translocation, primary screen, imaging, HUVEC, MLSMR starter and 10KST1 sets (AID 438;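 active means inhibition above 20% together with a positive visual image hit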;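 further: compound added about 3h40 before a 20 min TNFalpha stimulation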;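 on inhibition: signal is the nuclear over cytoplasmic p65 intensity ratio per well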); conditions: HUVEC TNFa-induced p65 nuclear translocation; cell count: measured here: nuclei count (cytotoxicity indicator), at 2.08 µM; inhibition: at 2 µM, stronger effect = higher value, 0% TNFa-plus-vehicle, 100% no-TNFa wells
[2] = reduction of polyQ htt aggregates in cells – imaging, exon1htt(103Q)mCFP cells, high-content imaging, primary screen (AID 483;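 active means visual image review flags a hit and inhibition of aggregation exceeds 20%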;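 further: compound exposure lasted 3 days before fixation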;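 on nuclei count: percent of the per-plate median nuclei count of sample wells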); conditions: exon1htt(103Q)mCFP cell line, aggregate imaging, at 2 µM; inhibition of aggregation: stronger effect = higher value; nuclei count: measured here: cell count, toxicity
[3] = endothelial E-selectin expression blockers – imaging, HUVEC, immunofluorescence, MLSMR starter and 10KST1 sets, primary screen (AID 487;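 active means visually confirmed hit in the image check and inhibition above 20%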;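 on inhibition: signal is fraction of cell area covered by stained E-selectin grains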;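 on nuclei count: 100% = median nuclei count of all wells on the same plate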); conditions: HUVEC TNFalpha-induced E-selectin immunofluorescence imaging, at 2 µM; inhibition: stronger effect = higher value; nuclei count: measured here: cell number, toxicity
[4] = molecular target: Voltage-gated potassium channel subunit beta-2 (Rattus norvegicus) (UniProt P62483); test: inhibitors of rat Kvbeta2 reductase activity – biochemical, NADPH fluorescence, primary screen (AID 622); conditions: recombinant KvBeta, 4-cyanobenzaldehyde reduction, at 10 µM, stronger effect = higher value;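 further: slope of raw intensity against log time taken from 70 to 1610 s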
[5] = molecular target: Voltage-gated potassium channel subunit beta-2 (Rattus norvegicus) (UniProt P62483); test: enhancers of rat Kvbeta2 NADPH turnover – biochemical, NADPH fluorescence, primary screen (AID 623;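 active means NADPH fluorescence slope more negative than the mean of all samples by about 3 SD, 99.7% confidence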;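 further: fluorescence intensity change per second fitted from 20 to 320 s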); conditions: Recombinant KvBeta, NADPH fluorescence decrease slope, 10 min; at 10 µM; stronger effect = lower value
[6] = molecular target: Muscarinic acetylcholine receptor M4 (Homo sapiens) (UniProt P08173); test: M4-linked GIRK flux change, two-sided – cell-based, HEK293 M4/GIRK, thallium flux, BTC-AM, M4 allosteric agonist project, primary screen (AID 625;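 active means fluorescence slope after compound addition differing from the mean of all tested samples at 99.7% confidence, mostly higher but some lower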;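 further: thallium influx through GIRK channels coupled to M4 in HEK293 cells with BTC-AM dye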); conditions: at 10 µM, actives lie on both sides
Procedure, shortened: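 Assay system: HEK293 cells with M4 receptor and GIRK channels / Controls: carbachol and DMSO controls / Schedule: 1 h dye loading, 2 min kinetic read / Technique: kinetic fluorescence with BTC-AM dye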

[7] = blockers of RIG-like receptor reporter activation – cell-based, Sendai virus stimulus, luciferase, 10K MLSCN set, TLR/RLR signaling modifier project, primary screen (AID 602276;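 active means inhibition at or above 50% at 10 µM; inactive means inhibition below 50%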;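 further: firefly luciferase from ISG56 promoter only with Renilla not read in this screen; 0% = Sendai virus plus DMSO and 100% = medium plus DMSO without virus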); conditions: HEK293 RL24 IRF3 luciferase reporter, at 10 µM, stronger effect = higher value
[8] = TLR3 IRF3 reporter activation blockers – cell-based, poly I:C stimulus, luciferase, 10K MLSCN set, primary screen (AID 602277;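 active means inhibition of the reporter signal at or above 50%; inactive means inhibition below 50%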); conditions: HEK293-TLR3 RL24 IRF3 luciferase reporter, at 10 µM, stronger effect = higher value

Chain of Voltage-gated potassium channel subunit beta-2 (Rattus norvegicus) (P62483 whole entry, looked up): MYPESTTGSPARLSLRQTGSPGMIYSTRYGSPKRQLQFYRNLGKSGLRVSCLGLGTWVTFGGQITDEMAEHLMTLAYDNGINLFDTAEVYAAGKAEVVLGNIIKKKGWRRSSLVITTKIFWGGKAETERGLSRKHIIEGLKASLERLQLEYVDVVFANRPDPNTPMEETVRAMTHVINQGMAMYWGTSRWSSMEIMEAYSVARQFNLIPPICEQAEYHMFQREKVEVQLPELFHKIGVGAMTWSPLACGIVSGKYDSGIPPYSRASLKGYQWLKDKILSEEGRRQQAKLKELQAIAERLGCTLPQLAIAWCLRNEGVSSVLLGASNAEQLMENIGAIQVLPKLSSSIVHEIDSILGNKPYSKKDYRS
Chain of Muscarinic acetylcholine receptor M4 (Homo sapiens) (P08173 whole entry, looked up): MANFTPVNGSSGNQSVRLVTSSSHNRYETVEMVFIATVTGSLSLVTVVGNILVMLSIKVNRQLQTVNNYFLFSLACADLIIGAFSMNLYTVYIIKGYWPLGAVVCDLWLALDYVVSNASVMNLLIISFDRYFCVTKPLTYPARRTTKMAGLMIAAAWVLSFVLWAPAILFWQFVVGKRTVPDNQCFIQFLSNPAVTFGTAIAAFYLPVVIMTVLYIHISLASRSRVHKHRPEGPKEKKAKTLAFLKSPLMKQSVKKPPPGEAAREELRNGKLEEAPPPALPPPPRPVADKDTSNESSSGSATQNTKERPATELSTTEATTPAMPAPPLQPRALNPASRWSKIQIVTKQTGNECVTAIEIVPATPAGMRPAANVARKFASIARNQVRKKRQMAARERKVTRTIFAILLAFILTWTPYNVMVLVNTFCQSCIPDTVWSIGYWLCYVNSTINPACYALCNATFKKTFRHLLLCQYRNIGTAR

| SMILES | cell count [1] | inhibition [1] | inhibition of aggregation [2] | nuclei count [2] [%] | inhibition [3] | nuclei count [3] [%] | fluorescence slope [4] | NADPH fluorescence slope [5] | fluorescence slope [6] | inhibition [7] | inhibition [8] |
| --- | --- | --- | --- | --- | --- | --- | --- | --- | --- | --- | --- |
| O=S(=O)(c1ccccc1)N1CCN(C2CCCCCCC2)CC1 | 221 | 9.7% (inactive) | 9% (inactive) | 80.6 | -53.1% (inactive) | 148 | -0.479 (inactive) | -1.1e-05 (inactive) | 0.00309 (inactive) | -8.03% (inactive) | -10% (inactive) |
| O=c1c2ccccc2nc(-c2cccc(Cl)c2)n1O | 333 | 11.6% (inactive) | 0.5% (inactive) | 102 | -4.3% (inactive) | 112 | -0.453 (inactive) | -3.1e-05 (inactive) | 0.0197 (active) | 17.4% (inactive) | 6.85% (inactive) |
| CC(Oc1ccc(Cl)cc1Cl)c1nc(-c2ccc(NC(=O)c3cccnc3)cc2)no1 (stereo not drawn) | 413 | 6.5% (inactive) | -6.9% (inactive) | 89.5 | -60.6% (inactive) | 112 | -0.641 (inactive) | 4.9e-05 (inactive) | 0.00494 (inactive) | 1.84% (inactive) | -74.3% (inactive) |
| O=c1cc(-c2ccc(Cl)cc2)[nH][nH]1 | 523 | -2.4% (inactive) | 10.1% (inactive) | 104 | 54.7% (inactive) | 47.1 | -0.27 (inactive) | -4.3e-05 (inactive) | 0.00862 (inactive) | 15.8% (inactive) | -16.8% (inactive) |
| Cc1cc(C)c(NC(=O)C2CCCN2CCO)c(C)c1 (stereo not drawn) | 553 | -0.3% (inactive) | -3.4% (inactive) | 92.5 | -4.2% (inactive) | 84.4 | -0.514 (inactive) | -6.1e-05 (inactive) | 0.00468 (inactive) | -8.07% (inactive) | -8.13% (inactive) |
| CC(C)=CCCC(C)NC(=O)NC1CCCCC1 (stereo not drawn) | 227 | -9.6% (inactive) | -23.2% (inactive) | 91.1 | -50.8% (inactive) | 87 | -0.546 (inactive) | -2.7e-05 (inactive) | 0.00495 (inactive) | -0.0287% (inactive) | -0.553% (inactive) |
| CCC(c1nnnn1CCOC)N(Cc1ccc(C)cc1)Cc1cc2cc(OC)ccc2[nH]c1=O (stereo not drawn) | 519 | 1.9% (inactive) | 11.8% (inactive) | 99.2 | -127% (inactive) | 134 | -0.565 (inactive) | -5.3e-05 (inactive) | 0.00576 (inactive) | 19% (inactive) | 27.8% (inactive) |
| O=C(CCn1c(=O)sc2ccccc21)Nc1cccnc1 | 572 | -7.6% (inactive) | 20.2% (inactive) | 81.9 | -11.2% (inactive) | 110 | -0.443 (inactive) | 0.000131 (inactive) | 0.00603 (inactive) | 8.62% (inactive) | 10.8% (inactive) |
| COc1cccc(-c2cc(C(=O)N3CCCc4ccccc43)no2)c1 | 406 | -23% (inactive) | -4.7% (inactive) | 102 | -13.2% (inactive) | 94.5 | -0.217 (inactive) | -1.8e-05 (inactive) | 0.00726 (inactive) | 0.639% (inactive) | -88.4% (inactive) |
| Cc1ccc(NC2c3ncccc3C(=O)N2C2CCCCC2)cc1C (stereo not drawn) | 465 | 0.7% (inactive) | -11.9% (inactive) | 119 | -28% (inactive) | 102 | -0.276 (inactive) | -8.5e-06 (inactive) | 0.00562 (inactive) | 1.86% (inactive) | 7.53% (inactive) |
| CCOC(=O)c1cnn(-c2ncnc3c2cnn3Cc2ccccc2)c1N | 410 | -4.6% (inactive) | 8.7% (inactive) | 100 | -19.2% (inactive) | 118 | -0.51 (inactive) | 1.3e-05 (inactive) | 0.0057 (inactive) | 17.2% (inactive) | 17.4% (inactive) |
| COc1cc(C2C(C#N)=C(N)OC3=C2C(=O)CCC3)ccc1OC(=O)N1CCOCC1 (stereo not drawn) | 503 | -34.2% (inactive) | -16.1% (inactive) | 93.7 | -20.8% (inactive) | 101 | -0.37 (inactive) | -7.7e-05 (inactive) | 0.00858 (inactive) | 8.74% (inactive) | 6.55% (inactive) |
| O=C(C1CCN(S(=O)(=O)N2CCC3(CC2)OCCO3)CC1)N1CCOCC1 | 648 | 14.8% (inactive) | 17.5% (inactive) | 89.1 | 28.9% (inactive) | 96.9 | -0.571 (inactive) | -8.3e-05 (inactive) | 0.00319 (inactive) | -6.46% (inactive) | -2.34% (inactive) |
| CCOc1ccc(C(c2nnnn2Cc2ccccc2)N2CCN(C(=O)c3ccco3)CC2)cc1 (stereo not drawn) | 621 | -0.2% (inactive) | -6.3% (inactive) | 101 | 20% (inactive) | 104 | -0.492 (inactive) | -2.2e-06 (inactive) | 0.00546 (inactive) | -3.47% (inactive) | 9.07% (inactive) |
| CC(=O)c1c(C)[nH]c(C(=O)NCc2cccs2)c1C | 471 | 2.9% (inactive) | 15.8% (inactive) | 116 | -76.6% (inactive) | 95.6 | -0.561 (inactive) | -4.9e-05 (inactive) | 0.00619 (inactive) | -3.69% (inactive) | -17.2% (inactive) |
| FC(F)(F)C(F)(F)C(F)(F)c1nnc2ccc(N3CCOCC3)nn12 | 420 | 7.9% (inactive) | -8.6% (inactive) | 102 | -41.2% (inactive) | 111 | -0.51 (inactive) | 7.7e-05 (inactive) | 0.0046 (inactive) | -12% (inactive) | -3.61% (inactive) |
| COC(=O)c1ccc(CSc2nc3ccccc3c(=O)n2Cc2ccco2)o1 | 414 | 2.6% (inactive) | -12.9% (inactive) | 111 | 1.8% (inactive) | 114 | -0.563 (inactive) | -1.4e-05 (inactive) | 0.00748 (inactive) | 6.37% (inactive) | -5.19% (inactive) |
| CCn1c(=O)cc(OCC(=O)NCCCN2CC(C)CC(C)C2)c2ccccc21 (stereo not drawn) | 395 | -5.5% (inactive) | -18.3% (inactive) | 111 | -25% (inactive) | 123 | -0.511 (inactive) | -0.000129 (inactive) | 0.00485 (inactive) | 69.4% (active) | 55.8% (active) |
| O=C(CN1C(=O)CCSc2ccccc21)Nc1ccc2c(c1)OCO2 | 700 | -1.6% (inactive) | 31.4% (inactive) | 91.2 | -215% (inactive) | 111 | -0.474 (inactive) | -2.4e-05 (inactive) | 0.00631 (inactive) | 12.5% (inactive) | 23.4% (inactive) |
| Cc1ccc(S(=O)(=O)N(C)CC(=O)NC2CCCC2)cc1 | 226 | 10.1% (inactive) | 1.1% (inactive) | 90.7 | -98.8% (inactive) | 148 | -0.453 (inactive) | -2.6e-05 (inactive) | 0.00453 (inactive) | 10.5% (inactive) | 29.4% (inactive) |
| Cc1ccc(S(=O)(=O)N(C)c2ccc(OCC(=O)OCc3c(C)noc3C)cc2)cc1 | 455 | -15.1% (inactive) | 8.4% (inactive) | 146 | -15.8% (inactive) | 108 | -0.583 (inactive) | -3.3e-05 (inactive) | 0.00507 (inactive) | 5.73% (inactive) | 14.5% (inactive) |
| O=S(=O)(NCCSc1ccccc1)c1cccs1 | 652 | -6.3% (inactive) | -14.5% (inactive) | 103 | -12.2% (inactive) | 104 | -0.208 (inactive) | -2e-05 (inactive) | 0.00557 (inactive) | 5.83% (inactive) | 11.1% (inactive) |
| CCCC(C)C1C(C#N)=C(N)Oc2cc(C)oc(=O)c21 (stereo not drawn) | 396 | -15.6% (inactive) | -2.4% (inactive) | 68.3 | -185% (inactive) | 134 | -0.455 (inactive) | -9.5e-05 (inactive) | 0.00507 (inactive) | 18.1% (inactive) | 18.7% (inactive) |
| Cc1ccc(OCC(=O)NCCN2CCCC2)cc1 | 424 | 0% (inactive) | 5% (inactive) | 101 | -65.5% (inactive) | 102 | -0.404 (inactive) | -0.000132 (inactive) | 0.00568 (inactive) | 15.6% (inactive) | 28% (inactive) |
| Cc1ccc(Nc2cc(C)nc3nnnn23)cc1 | 415 | 0.6% (inactive) | 1.1% (inactive) | 100 | 29.5% (inactive) | 92.2 | -0.559 (inactive) | -6.9e-05 (inactive) | 0.00637 (inactive) | 7.18% (inactive) | 6.33% (inactive) |
| OCc1nc2ccccc2n1CC(O)Cn1ccc2ccccc21 (stereo not drawn) | 463 | 2.9% (inactive) | -7.1% (inactive) | 98.2 | -71.2% (inactive) | 117 | -0.577 (inactive) | -5e-05 (inactive) | 0.00376 (inactive) | 1.37% (inactive) | -8.82% (inactive) |
| CCCCC(=O)Nc1nn(CCC)c2nc3ccccc3cc12 | 363 | 4.2% (inactive) | -14.8% (inactive) | 108 | -44.8% (inactive) | 116 | -0.568 (inactive) | -3.3e-05 (inactive) | 0.00381 (inactive) | 10.1% (inactive) | -0.131% (inactive) |
| COc1ccccc1NC(=O)C(O)C(O)C(=O)Nc1ccccc1OC (stereo not drawn) | 350 | 8.6% (inactive) | 2.9% (inactive) | 84.5 | -101% (inactive) | 101 | -0.351 (inactive) | -4.1e-05 (inactive) | 0.00694 (inactive) | -7.84% (inactive) | -0.666% (inactive) |
